Source: ChEMBL document CHEMBL3596134 (J Med Chem, 2015)

Columns and labels:
[1] = Oral bioavailability in guinea pig at 30 mg/kg; assay type: ADME, organism-based, Cavia porcellus; conditions: in vivo
[2] = Oral bioavailability in guinea pig at 10 mg/kg; assay type: ADME, organism-based, Cavia porcellus; conditions: in vivo
Outline: (§1)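 Single iv and oral dosing in rat, guinea pig or dog; iv and po given as solutions in wellsolve/H2O 1/9 with NaOH (2 equiv). Animals fasted before oral dosing; noncrossover design, n = 3. Plasma protein-precipitated with acetonitrile/ethanol (70/30) and assayed by HPLC/MS/MS with negative-ion ionization. Noncompartmental analysis; F from mean po AUC over mean iv AUC.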

[3] = Oral bioavailability in rat at 10 mg/kg; assay type: ADME, organism-based; conditions: in vivo; outline: as §1
[4] = AUC in guinea pig at 10 mg/kg, po; assay type: ADME, organism-based, Cavia porcellus; conditions: in vivo; outline: as §1
[5] = Volume of distribution at steady state in dog at 1 mg/kg, iv and 1 mg/kg, po; assay type: ADME, organism-based, Canis lupus familiaris; conditions: in vivo, read-out: Vdss
Outline: (§2)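 Single iv and oral doses were given as solutions in wellsolve/H2O 1/9 with 2 equiv NaOH. Animals were fasted before oral dosing, in a noncrossover design with n = 3. Plasma was protein-precipitated with acetonitrile/ethanol 70/30 and analysed by HPLC/MS/MS (negative-ion Turbo IonSpray). Parameters were derived by noncompartmental analysis and reported as mean ± SD.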

[6] = Plasma concentration in guinea pig measured over 24 hrs; assay type: ADME, Cavia porcellus
Outline: (§3)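 Lungs homogenized in saline; homogenate digested in 2 mol/L NaOH at 60 °C for 3 h, then diluted 50-fold in PBS. Protein measured by BCA. Compound measured by negative-ion HPLC/MS/MS after ethanol precipitation and expressed as ng/g protein. Plasma and lung values given as mean with SD, n = 4.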

[7] = Half life in rat at 1 mg/kg, iv; assay type: ADME, organism-based; conditions: in vivo; outline: as §1
[8] = Stability of the compound in ambient light; assay type: physicochemical
[9] = Clearance in rat at 1 mg/kg, iv; assay type: ADME, organism-based; conditions: in vivo; outline: as §1
[10] = Half life in guinea pig at 1 mg/kg, iv; assay type: ADME, organism-based, Cavia porcellus; conditions: in vivo; outline: as §1
[11] = Drug uptake in lung of guinea pig measured over 24 hrs; assay type: ADME, tissue-based, Cavia porcellus; conditions: read-out: Drug uptake; outline: as §3
[12] = Oral bioavailability in rat at 3 mg/kg; assay type: ADME, organism-based; conditions: in vivo; outline: as §1
[13] = Volume of distribution at steady state in guinea pig at 1 mg/kg, iv and 10 mg/kg, po; assay type: ADME, organism-based, Cavia porcellus; conditions: in vivo, read-out: Vdss
[14] = Ratio of drug level in lung to plasma in guinea pig measured over 24 hrs; assay type: ADME, Cavia porcellus; conditions: lung and plasma
Outline: (§4)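 Guinea pigs were dosed orally. Lungs were homogenized in saline, digested in 2 mol/L NaOH at 60 °C for 3 h, diluted 50-fold in PBS, and assayed for protein by BCA. Drug in lung was quantified by HPLC/MS/MS (negative-ion) after ethanol precipitation and expressed as ng/g protein. Plasma was assayed after acetonitrile/ethanol precipitation. Kp is the lung:plasma concentration ratio.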

[15] = (§5) AUC in dog at 1 mg/kg, po; assay type: ADME, organism-based, Canis lupus familiaris; conditions: in vivo; outline: as §1
[16] = Clearance in guinea pig at 1 mg/kg, iv; assay type: ADME, organism-based, Cavia porcellus; conditions: in vivo; outline: as §1
[17] = Volume of distribution at steady state in rat at 1 mg/kg, iv and 3 mg/kg, po; assay type: ADME, organism-based; conditions: in vivo, read-out: Vdss; outline: as §2
[18] = Oral bioavailability in dog at 1 mg/kg; assay type: ADME, organism-based, Canis lupus familiaris; conditions: in vivo; outline: as §1
[19] = Clearance in dog at 1 mg/kg, iv; assay type: ADME, organism-based, Canis lupus familiaris; conditions: in vivo; outline: as §1
[20] = Half life in dog at 1 mg/kg, iv; assay type: ADME, organism-based, Canis lupus familiaris; conditions: in vivo; outline: as §1
[21] = AUC in rat at 3 mg/kg, po; assay type: ADME, organism-based; conditions: in vivo; outline: as §1
[22] = AUC in guinea pig at 0.2 mg/kg, iv and 1 mg/kg, po administered as cassette dosing; assay type: ADME, organism-based, Cavia porcellus; conditions: in vivo
[23] = Stability of the compound in H2SO4/DME/H2O at 50 degC measured for 24 hrs; assay type: physicochemical
Outline: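 Compound was held in 1 mol/L H2SO4 in DME/H2O at 50 °C for 24 h and checked for degradation.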

[24] = Stability of the compound in NaOH/DME/EtOH/H2O at 50 degC measured for 24 hrs; assay type: physicochemical
Outline: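 Compound was held in 1 mol/L NaOH in DME/EtOH/H2O at 50 °C for 24 h and checked for degradation.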

[25] = Oral bioavailability in guinea pig at 1 mg/kg administered as cassette dosing; assay type: ADME, organism-based, Cavia porcellus; conditions: in vivo
Outline: (§6)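 Guinea pig cassette dosing of five compounds per solution, 0.2 mg/kg iv and 1 mg/kg po. Vehicle wellsolve/H2O 5/95 with NaOH (1.2 equiv). Animals fasted before oral dosing; noncrossover design, n = 3. Plasma protein-precipitated with acetonitrile/ethanol (70/30) and assayed by negative-ion HPLC/MS/MS. Noncompartmental analysis; F from mean AUCs.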

[26] = Cmax in rat at 1 mg/kg, po; assay type: ADME, organism-based; set-up: dose 1 mg/kg, route oral; conditions: in vivo; outline: as §1
[27] = Volume of distribution at steady state in rat at 0.2 mg/kg, iv and 1 mg/kg, po administered as cassette dosing; assay type: ADME, organism-based; conditions: in vivo, read-out: Vdss
[28] = Plasma concentration in guinea pig at 3 mg/kg, po measured over 7 days; assay type: ADME, organism-based, Cavia porcellus; outline: as §3
[29] = Oral bioavailability in rat at 1 mg/kg; assay type: ADME, organism-based; conditions: in vivo; outline: as §1
[30] = Volume of distribution at steady state in rat at 1 mg/kg, iv and 1 mg/kg, po; assay type: ADME, organism-based; conditions: in vivo, read-out: Vdss; outline: as §2
[31] = Ratio of drug level in lung to plasma in guinea pig at 3 mg/kg, po measured over 7 days; assay type: ADME, organism-based, Cavia porcellus; conditions: lung and plasma; outline: as §4
[32] = AUC in rat at 1 mg/kg, po; assay type: ADME, organism-based; conditions: in vivo; outline: as §1
[33] = AUC in guinea pig at 1 mg/kg, po administered as cassette dosing; assay type: ADME, organism-based, Cavia porcellus; conditions: in vivo
[34] = Plasma concentration in guinea pig at 0.3 mg/kg, po measured over 7 days; assay type: ADME, organism-based, Cavia porcellus; outline: as §3
[35] = Cmax in guinea pig at 1 mg/kg, po administered as cassette dosing; assay type: ADME, organism-based, Cavia porcellus; set-up: dose 1 mg/kg, route oral; conditions: in vivo; outline: as §6
[36] = Drug uptake in lung of guinea pig at 3 mg/kg, po measured over 7 days; assay type: ADME, organism-based, Cavia porcellus; conditions: read-out: Drug uptake; outline: as §3
Canis familiaris [37] = assay: Oral bioavailability in dog at 1 mg/kg administered as cassette dosing; assay type: ADME, organism-based, Canis lupus familiaris; conditions: in vivo
[38] = Half life in guinea pig at 0.2 mg/kg, iv administered as cassette dosing; assay type: ADME, organism-based, Cavia porcellus; conditions: in vivo; outline: as §6
Canis familiaris [39] = assay: as §5; assay type: ADME, organism-based, Canis lupus familiaris; conditions: in vivo; outline: as §1
[40] = Clearance in rat at 1 mg/kg, iv and 1 mg/kg, po; assay type: ADME, organism-based; conditions: in vivo; outline: as §1
[41] = Clearance in rat at 0.2 mg/kg, iv and 1 mg/kg, po administered as cassette dosing; assay type: ADME, organism-based; conditions: in vivo
[42] = Drug uptake in lung of guinea pig at 0.3 mg/kg, po measured over 7 days; assay type: ADME, organism-based, Cavia porcellus; conditions: read-out: Drug uptake; outline: as §3
[43] = Cmax in dog at 1 mg/kg, po; assay type: ADME, organism-based, Canis lupus familiaris; set-up: dose 1 mg/kg, route oral; conditions: in vivo; outline: as §1
[44] = Ratio of drug level in lung to plasma in guinea pig at 0.3 mg/kg, po measured over 7 days; assay type: ADME, organism-based, Cavia porcellus; conditions: lung and plasma; outline: as §4

## O=C(O)CCCN1CC(C(=O)O)Oc2c(NC(=O)c3ccc(OCCCCc4ccccc4)cc3)cccc21 (stereo not drawn)
[1]
  bioavailability: 2.8%

## O=C(O)CCCn1cc(CC(=O)O)c2c(/C=C/c3ccc(OCCCCOc4ccccc4)cc3)cccc21
[2]
  bioavailability: 26%

## O=C(O)CCCc1cn(CC(=O)O)c2c(/C=C/c3ccc(OCCCCOc4ccccc4)cc3)cccc12
[3]
  bioavailability: 66%
[2]
  bioavailability: 12%

## Cc1c(Cl)cccc1CCCCOc1ccc(/C=C/c2cccc3c(CCCC(=O)O)c(C)n(CC(=O)O)c23)cc1
[4]
  AUC: 10000 ng·h/mL
[5]
  Vd: 0.38 L/kg
[6]
  concentration at 24 h: 16 ng/mL
[7]
  half-life: 8.9 h
[8]
  Stability: Unstable
[9]
  clearance: 1.1 mL/min/kg
[10]
  half-life: 5.3 h
[11]
  concentration at 24 h: 253 ng/g
[12]
  bioavailability: 56%
[13]
  Vd: 0.23 L/kg
[14]
  Kp at 24 h: 15
[2]
  bioavailability: 11%
[15]
  AUC: 650 ng·h/mL
[16]
  clearance: 1.8 mL/min/kg
[17]
  Vd: 0.3 L/kg
[18]
  bioavailability: 21%
[19]
  clearance: 5.5 mL/min/kg
[20]
  half-life: 4.7 h
[21]
  AUC: 39000 ng·h/mL

## Cc1c(Cl)cccc1CCCCOc1ccc(C#Cc2cccc3c(CCCC(=O)O)c(C)n(CCCC(=O)O)c23)cc1
[8]
  Stability: Stable
[22]
  AUC: 10500 ng·h/mL
[23]
  Stability: Stable
[24]
  Stability: Stable
[25]
  bioavailability: 66%

## Cc1c(Cl)cccc1CCCCOc1ccc(C#Cc2ccc(F)c3c(CCCC(=O)O)c(C)n(CCCC(=O)O)c23)cc1
[22]
  AUC: 3400 ng·h/mL
[25]
  bioavailability: 52%

## Cc1c(F)cccc1CCCCOc1ccc(C#Cc2ccc(F)c3c(CCCC(=O)O)c(C)n(CCCC(=O)O)c23)cc1
[26]
  Cmax: 1190 ng/mL
[5]
  Vd: 0.14 L/kg
[27]
  Vd: 0.31 L/kg
[28]
  concentration at 168 h: 83 ng/mL
[29]
  bioavailability: 35%
[30]
  Vd: 0.24 L/kg
[7]
  half-life: 9.6 h
[31]
  Kp at 168 h: 8
[32]
  AUC: 9330 ng·h/mL
[33]
  AUC: 8510 ng·h/mL
[34]
  concentration at 168 h: 8.7 ng/mL
[35]
  Cmax: 1010 ng/mL
[36]
  concentration at 168 h: 573 ng/g
Canis familiaris [37]
  F: 51%
[38]
  half-life: 7.1 h
Canis familiaris [39]
  AUC: 28200 ng·h/mL
[40]
  clearance: 0.68 mL/min/kg
[41]
  clearance: 1.1 mL/min/kg
[42]
  concentration at 168 h: 267 ng/g
[43]
  Cmax: 3690 ng/mL
[44]
  Kp at 168 h: 30
[20]
  half-life: 7.6 h
[25]
  bioavailability: 56%
